Laboratory results published in PMC7744997 (Clinical Infectious Diseases: An Official Publication of …, 2020).

Experiments:
[1] = Laboratory safety in RSV-infected infants; assay type: in vivo, human
Outline: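 Clinical laboratory tests were run in RSV-infected infants (>1 to ≤24 months) given oral drug or placebo once daily for 7 days. Abnormalities were graded with the DMID Pediatric Toxicity Tables (November 2007 version). Patients were followed for 28 days after randomisation.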

RSV [2] = assay: RSV RNA viral load from nasal swabs by qRT-PCR in RSV-infected infants; assay type: in vivo, respiratory syncytial virus
Outline: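 Viral load was measured by quantitative real-time RT-PCR on midturbinate nasal swabs, taken over time during 7 days of once-daily oral dosing. After hospital discharge, no samples were taken until the day 7 visit. Results were expressed as median change from baseline.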

RSV [3] = settings: healthy volunteers, 75–500 mg once daily for 7 days; cited from earlier work

## CS(=O)(=O)CCCn1c(Cn2c(=O)n(CC(F)(F)F)c3ccncc32)cc2cc(Cl)ccc21 [JNJ-53718678]
[1]; All cohorts, n=37
  Hemoglobin Grade 1 (treatment-emergent worst toxicity grade): 2 (5) no. (%)
  Hemoglobin Grade 2 (treatment-emergent worst toxicity grade): 1 (3) no. (%)
  Hyperkalemia Grade 1 (treatment-emergent worst toxicity grade): 10 (27) no. (%)
  Hyperkalemia Grade 2 (treatment-emergent worst toxicity grade): 2 (5) no. (%)
  Hypoglycemia Grade 1 (treatment-emergent worst toxicity grade): 3 (8) no. (%)
  Hyponatremia Grade 2 (treatment-emergent worst toxicity grade): 3 (8) no. (%)
[1]; All, n=26
  Eosinophils/leukocytes: Above (treatment-emergent nongraded abnormality): 7 (27) no. (%)
  Eosinophils/leukocytes: Below (treatment-emergent nongraded abnormality): 1 (4) no. (%)
  Lymphocytes/leukocytes: Above (treatment-emergent nongraded abnormality): 6 (23) no. (%)
  Lymphocytes/leukocytes: Below (treatment-emergent nongraded abnormality): 1 (4) no. (%)
  Monocytes/leukocytes: Above (treatment-emergent nongraded abnormality): 5 (19) no. (%)
  Monocytes/leukocytes: Below (treatment-emergent nongraded abnormality): 3 (12) no. (%)
  Neutrophils/leukocytes: Above (treatment-emergent nongraded abnormality): 1 (4) no. (%)
  Neutrophils/leukocytes: Below (treatment-emergent nongraded abnormality): 6 (23) no. (%)
[1]; All, n=33
  Urea: Above (treatment-emergent nongraded abnormality): 1 (3) no. (%)
  Urea: Below (treatment-emergent nongraded abnormality): 5 (15) no. (%)
[1]; All, n=35
  Bicarbonate: Above (treatment-emergent nongraded abnormality): 3 (9) no. (%)
  Bicarbonate: Below (treatment-emergent nongraded abnormality): 6 (17) no. (%)
  Eosinophils: Above (treatment-emergent nongraded abnormality): 7 (20) no. (%)
  Eosinophils: Below (treatment-emergent nongraded abnormality): 0 no. (%)
[1]; All, n=36
  Lymphocytes: Above (treatment-emergent nongraded abnormality): 6 (17) no. (%)
  Lymphocytes: Below (treatment-emergent nongraded abnormality): 0 no. (%)
[1]; All, n=37
  Alkaline phosphatase: Above (treatment-emergent nongraded abnormality): 2 (5) no. (%)
  Alkaline phosphatase: Below (treatment-emergent nongraded abnormality): 3 (8) no. (%)
  Chloride: Above (treatment-emergent nongraded abnormality): 5 (14) no. (%)
  Chloride: Below (treatment-emergent nongraded abnormality): 1 (3) no. (%)
  Erythrocytes: Above (treatment-emergent nongraded abnormality): 4 (11) no. (%)
  Erythrocytes: Below (treatment-emergent nongraded abnormality): 3 (8) no. (%)
  Leukocytes: Above (treatment-emergent nongraded abnormality): 6 (16) no. (%)
[1]; High (cohorts 1d,2c,3c), n=4
  Eosinophils/leukocytes: Above (treatment-emergent nongraded abnormality): 1 (25) no. (%)
  Eosinophils/leukocytes: Below (treatment-emergent nongraded abnormality): 0 no. (%)
  Lymphocytes/leukocytes: Above (treatment-emergent nongraded abnormality): 1 (25) no. (%)
  Lymphocytes/leukocytes: Below (treatment-emergent nongraded abnormality): 0 no. (%)
  Monocytes/leukocytes: Above (treatment-emergent nongraded abnormality): 0 no. (%)
  Monocytes/leukocytes: Below (treatment-emergent nongraded abnormality): 0 no. (%)
  Neutrophils/leukocytes: Above (treatment-emergent nongraded abnormality): 0 no. (%)
  Neutrophils/leukocytes: Below (treatment-emergent nongraded abnormality): 0 no. (%)
[1]; High (cohorts 1d,2c,3c), n=8
  Bicarbonate: Above (treatment-emergent nongraded abnormality): 0 no. (%)
  Bicarbonate: Below (treatment-emergent nongraded abnormality): 3 (38) no. (%)
  Eosinophils: Above (treatment-emergent nongraded abnormality): 0 no. (%)
  Eosinophils: Below (treatment-emergent nongraded abnormality): 0 no. (%)
[1]; High (cohorts 1d,2c,3c), n=9
  Alkaline phosphatase: Above (treatment-emergent nongraded abnormality): 0 no. (%)
  Alkaline phosphatase: Below (treatment-emergent nongraded abnormality): 0 no. (%)
  Chloride: Above (treatment-emergent nongraded abnormality): 0 no. (%)
  Chloride: Below (treatment-emergent nongraded abnormality): 0 no. (%)
  Erythrocytes: Above (treatment-emergent nongraded abnormality): 0 no. (%)
  Erythrocytes: Below (treatment-emergent nongraded abnormality): 1 (11) no. (%)
  Hemoglobin Grade 1 (treatment-emergent worst toxicity grade): 0 no. (%)
  Hemoglobin Grade 2 (treatment-emergent worst toxicity grade): 0 no. (%)
  Hyperkalemia Grade 1 (treatment-emergent worst toxicity grade): 1 (11) no. (%)
  Hyperkalemia Grade 2 (treatment-emergent worst toxicity grade): 1 (11) no. (%)
  Hypoglycemia Grade 1 (treatment-emergent worst toxicity grade): 3 (33) no. (%)
  Hyponatremia Grade 2 (treatment-emergent worst toxicity grade): 1 (11) no. (%)
  Leukocytes: Above (treatment-emergent nongraded abnormality): 3 (33) no. (%)
  Lymphocytes: Above (treatment-emergent nongraded abnormality): 1 (11) no. (%)
  Lymphocytes: Below (treatment-emergent nongraded abnormality): 0 no. (%)
  Urea: Above (treatment-emergent nongraded abnormality): 0 no. (%)
  Urea: Below (treatment-emergent nongraded abnormality): 0 no. (%)
[1]; Low (cohorts 1a,2a,3a), n=9
  Eosinophils/leukocytes: Above (treatment-emergent nongraded abnormality): 2 (22) no. (%)
  Eosinophils/leukocytes: Below (treatment-emergent nongraded abnormality): 0 no. (%)
  Lymphocytes/leukocytes: Above (treatment-emergent nongraded abnormality): 2 (22) no. (%)
  Lymphocytes/leukocytes: Below (treatment-emergent nongraded abnormality): 0 no. (%)
  Monocytes/leukocytes: Above (treatment-emergent nongraded abnormality): 2 (22) no. (%)
  Monocytes/leukocytes: Below (treatment-emergent nongraded abnormality): 2 (22) no. (%)
  Neutrophils/leukocytes: Above (treatment-emergent nongraded abnormality): 0 no. (%)
  Neutrophils/leukocytes: Below (treatment-emergent nongraded abnormality): 3 (33) no. (%)
  Urea: Above (treatment-emergent nongraded abnormality): 1 (11) no. (%)
  Urea: Below (treatment-emergent nongraded abnormality): 1 (11) no. (%)
[1]; Low (cohorts 1a,2a,3a), n=11
  Bicarbonate: Above (treatment-emergent nongraded abnormality): 1 (9) no. (%)
  Bicarbonate: Below (treatment-emergent nongraded abnormality): 0 no. (%)
[1]; Low (cohorts 1a,2a,3a), n=12
  Alkaline phosphatase: Above (treatment-emergent nongraded abnormality): 1 (8) no. (%)
  Alkaline phosphatase: Below (treatment-emergent nongraded abnormality): 0 no. (%)
  Chloride: Above (treatment-emergent nongraded abnormality): 1 (8) no. (%)
  Chloride: Below (treatment-emergent nongraded abnormality): 0 no. (%)
  Eosinophils: Above (treatment-emergent nongraded abnormality): 4 (33) no. (%)
  Eosinophils: Below (treatment-emergent nongraded abnormality): 0 no. (%)
  Erythrocytes: Above (treatment-emergent nongraded abnormality): 1 (8) no. (%)
  Erythrocytes: Below (treatment-emergent nongraded abnormality): 0 no. (%)
  Hemoglobin Grade 1 (treatment-emergent worst toxicity grade): 1 (8) no. (%)
  Hemoglobin Grade 2 (treatment-emergent worst toxicity grade): 0 no. (%)
  Hyperkalemia Grade 1 (treatment-emergent worst toxicity grade): 4 (33) no. (%)
  Hyperkalemia Grade 2 (treatment-emergent worst toxicity grade): 0 no. (%)
  Hypoglycemia Grade 1 (treatment-emergent worst toxicity grade): 0 no. (%)
  Hyponatremia Grade 2 (treatment-emergent worst toxicity grade): 1 (8) no. (%)
  Leukocytes: Above (treatment-emergent nongraded abnormality): 1 (8) no. (%)
  Lymphocytes: Above (treatment-emergent nongraded abnormality): 2 (17) no. (%)
  Lymphocytes: Below (treatment-emergent nongraded abnormality): 0 no. (%)
[1]; Mid (cohorts 1b,2b,3b), n=9
  Eosinophils/leukocytes: Above (treatment-emergent nongraded abnormality): 3 (33) no. (%)
  Eosinophils/leukocytes: Below (treatment-emergent nongraded abnormality): 0 no. (%)
  Lymphocytes/leukocytes: Above (treatment-emergent nongraded abnormality): 3 (33) no. (%)
  Lymphocytes/leukocytes: Below (treatment-emergent nongraded abnormality): 1 (11) no. (%)
  Monocytes/leukocytes: Above (treatment-emergent nongraded abnormality): 3 (33) no. (%)
  Monocytes/leukocytes: Below (treatment-emergent nongraded abnormality): 1 (11) no. (%)
  Neutrophils/leukocytes: Above (treatment-emergent nongraded abnormality): 1 (11) no. (%)
  Neutrophils/leukocytes: Below (treatment-emergent nongraded abnormality): 3 (33) no. (%)
[1]; Mid (cohorts 1b,2b,3b), n=11
  Eosinophils: Above (treatment-emergent nongraded abnormality): 2 (18) no. (%)
  Eosinophils: Below (treatment-emergent nongraded abnormality): 0 no. (%)
  Lymphocytes: Above (treatment-emergent nongraded abnormality): 2 (18) no. (%)
  Lymphocytes: Below (treatment-emergent nongraded abnormality): 0 no. (%)
[1]; Mid (cohorts 1b,2b,3b), n=12
  Alkaline phosphatase: Above (treatment-emergent nongraded abnormality): 1 (8) no. (%)
  Alkaline phosphatase: Below (treatment-emergent nongraded abnormality): 2 (17) no. (%)
  Bicarbonate: Above (treatment-emergent nongraded abnormality): 2 (17) no. (%)
  Bicarbonate: Below (treatment-emergent nongraded abnormality): 2 (17) no. (%)
  Chloride: Above (treatment-emergent nongraded abnormality): 2 (17) no. (%)
  Chloride: Below (treatment-emergent nongraded abnormality): 1 (8) no. (%)
  Erythrocytes: Above (treatment-emergent nongraded abnormality): 1 (8) no. (%)
  Erythrocytes: Below (treatment-emergent nongraded abnormality): 2 (17) no. (%)
  Hemoglobin Grade 1 (treatment-emergent worst toxicity grade): 1 (8) no. (%)
  Hemoglobin Grade 2 (treatment-emergent worst toxicity grade): 1 (8) no. (%)
  Hyperkalemia Grade 1 (treatment-emergent worst toxicity grade): 3 (25) no. (%)
  Hyperkalemia Grade 2 (treatment-emergent worst toxicity grade): 1 (8.3) no. (%)
  Hypoglycemia Grade 1 (treatment-emergent worst toxicity grade): 0 no. (%)
  Hyponatremia Grade 2 (treatment-emergent worst toxicity grade): 0 no. (%)
  Leukocytes: Above (treatment-emergent nongraded abnormality): 2 (17) no. (%)
  Urea: Above (treatment-emergent nongraded abnormality): 0 no. (%)
  Urea: Below (treatment-emergent nongraded abnormality): 4 (33) no. (%)
[1]; Mid-high (cohort 1c), n=3
  Urea: Above (treatment-emergent nongraded abnormality): 0 no. (%)
  Urea: Below (treatment-emergent nongraded abnormality): 0 no. (%)
[1]; Mid-high (cohort 1c), n=4
  Alkaline phosphatase: Above (treatment-emergent nongraded abnormality): 0 no. (%)
  Alkaline phosphatase: Below (treatment-emergent nongraded abnormality): 1 (25) no. (%)
  Bicarbonate: Above (treatment-emergent nongraded abnormality): 0 no. (%)
  Bicarbonate: Below (treatment-emergent nongraded abnormality): 1 (25) no. (%)
  Chloride: Above (treatment-emergent nongraded abnormality): 2 (50) no. (%)
  Chloride: Below (treatment-emergent nongraded abnormality): 0 no. (%)
  Eosinophils/leukocytes: Above (treatment-emergent nongraded abnormality): 1 (25) no. (%)
  Eosinophils/leukocytes: Below (treatment-emergent nongraded abnormality): 1 (25) no. (%)
  Eosinophils: Above (treatment-emergent nongraded abnormality): 1 (25) no. (%)
  Eosinophils: Below (treatment-emergent nongraded abnormality): 0 no. (%)
  Erythrocytes: Above (treatment-emergent nongraded abnormality): 2 (50) no. (%)
  Erythrocytes: Below (treatment-emergent nongraded abnormality): 0 no. (%)
  Hemoglobin Grade 1 (treatment-emergent worst toxicity grade): 0 no. (%)
  Hemoglobin Grade 2 (treatment-emergent worst toxicity grade): 0 no. (%)
  Hyperkalemia Grade 1 (treatment-emergent worst toxicity grade): 2 (50) no. (%)
  Hyperkalemia Grade 2 (treatment-emergent worst toxicity grade): 0 no. (%)
  Hypoglycemia Grade 1 (treatment-emergent worst toxicity grade): 0 no. (%)
  Hyponatremia Grade 2 (treatment-emergent worst toxicity grade): 1 (25) no. (%)
  Leukocytes: Above (treatment-emergent nongraded abnormality): 0 no. (%)
  Lymphocytes/leukocytes: Above (treatment-emergent nongraded abnormality): 0 no. (%)
  Lymphocytes/leukocytes: Below (treatment-emergent nongraded abnormality): 0 no. (%)
  Lymphocytes: Above (treatment-emergent nongraded abnormality): 1 (25) no. (%)
  Lymphocytes: Below (treatment-emergent nongraded abnormality): 0 no. (%)
  Monocytes/leukocytes: Above (treatment-emergent nongraded abnormality): 0 no. (%)
  Monocytes/leukocytes: Below (treatment-emergent nongraded abnormality): 0 no. (%)
  Neutrophils/leukocytes: Above (treatment-emergent nongraded abnormality): 0 no. (%)
  Neutrophils/leukocytes: Below (treatment-emergent nongraded abnormality): 0 no. (%)
RSV [2]; across JNJ-8678 dose levels
  Dose-response relationship for antiviral effects: no clear dose-response relationship was observed
RSV [2]; all doses combined
  Reduction in viral load compared with placebo: greater reduction in viral load with JNJ-8678 than placebo
RSV [2]; by day 3, all JNJ-8678 doses combined
  Median RSV viral load change from baseline: −1.98 log10 copies/mL
RSV [3]
  Effect on viral load and clinical disease severity: substantially reduced both viral load and clinical disease severity
